Test results from ChEMBL document CHEMBL1177667, “Novel anti-viability ceramide analogs: design, synthesis, and structure-activity relationship studies of substituted (S)-2-(benzylideneamino)-3-hydroxy-N-tetradecylpropanamides” (Bioorg Med Chem, 2010).

Experiments:
[1] = Cytotoxicity against human MCF-7TN-R cells assessed as reduction in cell viability after 24 hrs by MTT assay; type: functional, cell-based
HEK293 = assay: Cytotoxicity against HEK293 cells assessed as reduction in cell viability; type: cell-based; conditions: Homo sapiens
Method in brief: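 MTT viability assay on non-tumorigenic human kidney cells, run by the same protocol as the breast cancer line. Cells were seeded at […] per well in phenol-free DMEM with 5% FBS and left to adhere overnight. Compounds were given at 0.1–100 µM for 24 h, then MTT (5 mg/mL) for 4 h. Cells were lysed in 20% SDS/50% DMF and read at 550 nm (reference 630 nm). Mean ±SE of four independent experiments.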

Compound `CCCCCCCCCCCCCCNC(=O)[C@H](CO)/N=C/c1ccc(Cl)cc1` has an IC50 [1] of 27.5 µM and an IC50 (HEK293) of 77.7 µM.

In the case of `CCCCCCCCCCCCCCNC(=O)[C@H](CO)/N=C/c1cccc(C)c1`, the IC50 [1] is reported as 82.9 µM and the IC50 (HEK293) is reported as 51.1 µM.

With `CCCCCCCCCCCCCCNC(=O)[C@H](CO)NCc1ccccc1Cl` the IC50 [1] was 43.7 µM.

Work on `CCCCCCCCCCCCCCNC(=O)[C@H](CO)/N=C/c1ccccc1O` yielded an IC50 [1] of 19 µM and an IC50 (HEK293) of 80.8 µM.

In the case of `CCCCCCCCCCCCCCNC(=O)[C@H](CO)/N=C/c1ccc([N+](=O)[O-])cc1`, the IC50 [1] is reported as 216 µM and the IC50 (HEK293) is reported as 49.5 µM.

Compound `CCCCCCCCCCCCCCNC(=O)[C@H](CO)/N=C/c1cccc(O)c1` has an IC50 [1] of 32.6 µM and an IC50 (HEK293) of 77.5 µM.

In the case of `CCCCCCCCCCCCCCNC(=O)[C@H](CO)/N=C/c1ccccc1`, the IC50 [1] is reported as 7.67 µM.

Compound `CCCCCCCCCCCCCCNC(=O)[C@H](CO)/N=C/c1ccc(O)cc1` has an IC50 [1] of 19.3 µM and an IC50 (HEK293) of 71.7 µM.

Work on `CCCCCCCCCCCCCCNC(=O)[C@H](CO)/N=C/c1ccccc1C` yielded an IC50 [1] of 87.7 µM and an IC50 (HEK293) of 81.1 µM.

Compound `CCCCCCCCCCCCCCNC(=O)[C@H](CO)/N=C/c1cccc([N+](=O)[O-])c1` has an IC50 [1] of 104 µM and an IC50 (HEK293) of 82.7 µM.

`CCCCCCCCCCCCCCNC(=O)[C@H](CO)/N=C/c1cccc(OC)c1` showed an IC50 [1] of 31.2 µM and an IC50 (HEK293) of 77.3 µM.

Work on `CCCCCCCCCCCCCCNC(=O)[C@H](CO)/N=C/c1ccc(OC)cc1` yielded an IC50 [1] of 28.1 µM and an IC50 (HEK293) of 81.7 µM.

In the case of `CCCCCCCCCCCCCCNC(=O)[C@H](CO)/N=C/c1ccccc1[N+](=O)[O-]`, the IC50 [1] is reported as 21.7 µM and the IC50 (HEK293) is reported as 82.6 µM.

For `CCCCCCCCCCCCCCNC(=O)[C@H](CO)/N=C/c1ccccc1Cl`, the IC50 [1] was 10.3 µM and the IC50 (HEK293) was 94.9 µM.

`CCCCCCCCCCCCCCNC(=O)[C@H](CO)NCc1ccccc1O` gave an IC50 [1] of 75.3 µM.

Compound `CCCCCCCCCCCCCCNC(=O)[C@H](CO)NCc1ccccc1[N+](=O)[O-]` has an IC50 [1] of 29.4 µM.

In the case of `CCCCCCCCCCCCCCNC(=O)[C@H](CO)/N=C/c1cccc(Cl)c1`, the IC50 [1] is reported as 24.1 µM and the IC50 (HEK293) is reported as 77 µM.

Work on `CCCCCCCCCCCCC/C=C/[C@@H](O)[C@H](CO)NC(=O)CCCCCCC` yielded an IC50 [1] of 8.59 µM.

`CCCCCCCCCCCCCCNC(=O)[C@H](CO)/N=C/c1ccccc1OC` showed an IC50 [1] of 12.5 µM and an IC50 (HEK293) of 79.2 µM.

Compound `CCCCCCCCCCCCCCNC(=O)[C@H](CO)/N=C/c1ccc(C)cc1` has an IC50 [1] of 102 µM and an IC50 (HEK293) of 47.3 µM.

With `CCCCCCCCCCCCCCNC(=O)[C@H](CO)NCc1ccccc1OC` the IC50 [1] was 100 µM.
